Screens deposited in PubChem BioAssay by several laboratories.
TRPN1 ag = activates the zebrafish TRPN1 channel | HEK293 zebrafish TRPN1-YFP, Fluo-8 calcium fluorescence; 100% = response to 87 µM carbachol | activation, % at 3 µM | 0.18% of 220,000 active;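 active = activation above its plate's cutoff, the mean activation of test wells on that plate plus 3 SD, cut at about 19% in these data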;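 note: 0% = DMSO alone and 100% = 87 µM carbachol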
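Assay system: Zebrafish TRPN1-YFP in HEK293 cells | Incubation: Dye loading 1 h at 37 °C, then 30 min room temperature | Measured by: Kinetic Fluo-8 fluorescence, ex 470-495, em 515-575 nm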
TAAR1 antag = antagonists of human TAAR1 | AID 624466 | inhibition, % at 3 µM | CHO RD-HGA16 TAAR1, Fluo-8 calcium fluorescence, antagonist | Q96RJ0 | 1.5% of 360,000 active;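 active = inhibition above a per-plate cutoff, the mean inhibition of test compounds on that plate plus 3 SD, cut at about 49% in these data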;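 note: 0% = DMSO plus EC80 beta-PEA response and 100% = DMSO alone without agonist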
Target sequence (Q96RJ0 whole entry, looked up): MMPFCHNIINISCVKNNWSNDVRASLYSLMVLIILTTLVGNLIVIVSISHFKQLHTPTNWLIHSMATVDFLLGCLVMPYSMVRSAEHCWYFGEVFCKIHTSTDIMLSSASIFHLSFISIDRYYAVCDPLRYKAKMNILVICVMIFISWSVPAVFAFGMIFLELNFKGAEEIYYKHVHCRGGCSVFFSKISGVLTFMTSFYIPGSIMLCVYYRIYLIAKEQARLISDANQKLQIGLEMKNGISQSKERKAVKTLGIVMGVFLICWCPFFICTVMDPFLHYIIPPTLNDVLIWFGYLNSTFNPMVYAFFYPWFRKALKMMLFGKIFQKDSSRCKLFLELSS
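Test system: CHO RD-HGA16 cells bearing hTAAR1 | Reagent: β-PEA, EC80 | Compound dosing: 3 µM, single point | Schedule: Dye loading 75 min at 37 °C, then 30 min room temperature | Signal: Calcium fluorescence with Fluo-8 | Evaluation: Percent inhibition of PEA-evoked calcium signal, max/basal emission ratio | Control set: DMSO-only wells and EC80 β-PEA-stimulated wells | Repeats: Singlicate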
TAAR1 agonist = agonists of human TAAR1; Q96RJ0; activation, % at 3 µM; 0.99% of 360,000 active; CHO RD-HGA16 TAAR1, Fluo-8 calcium fluorescence; vehicle wells 0%, saturating PEA agonist 100%;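 active = activation above the mean activation of all test compounds in the run plus 3 SD, cut at about 38% in these data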
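test system = CHO RD-HGA16 cells carrying human TAAR1 plus Gα16 | schedule = 17-24 h seeding, 75 min 37 °C dye, 30 min RT | compound dosing = 3 µM single concentration | control set = DMSO and PEA EC100 | replicates = n 1 | signal = Fluo-8 fluorescence, 5 s baseline then 140 s kinetic read | measure = percent activation vs PEA EC100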
TRPML3 agonist = activates the human TRPML3 channel; Q8TDD5; HEK293 TRPML3-YFP, Fluo-8 calcium fluorescence; 100% = the carbachol control signal; activation, % at 3 µM; 0.29% of 220,000 active;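 active = activation above its plate's cutoff, the mean activation of the plate's test wells plus 3 SD, cut at about 12% in these data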;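 note: 0% = DMSO only wells and 100% = carbachol wells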
Target sequence (Q8TDD5 whole entry, looked up): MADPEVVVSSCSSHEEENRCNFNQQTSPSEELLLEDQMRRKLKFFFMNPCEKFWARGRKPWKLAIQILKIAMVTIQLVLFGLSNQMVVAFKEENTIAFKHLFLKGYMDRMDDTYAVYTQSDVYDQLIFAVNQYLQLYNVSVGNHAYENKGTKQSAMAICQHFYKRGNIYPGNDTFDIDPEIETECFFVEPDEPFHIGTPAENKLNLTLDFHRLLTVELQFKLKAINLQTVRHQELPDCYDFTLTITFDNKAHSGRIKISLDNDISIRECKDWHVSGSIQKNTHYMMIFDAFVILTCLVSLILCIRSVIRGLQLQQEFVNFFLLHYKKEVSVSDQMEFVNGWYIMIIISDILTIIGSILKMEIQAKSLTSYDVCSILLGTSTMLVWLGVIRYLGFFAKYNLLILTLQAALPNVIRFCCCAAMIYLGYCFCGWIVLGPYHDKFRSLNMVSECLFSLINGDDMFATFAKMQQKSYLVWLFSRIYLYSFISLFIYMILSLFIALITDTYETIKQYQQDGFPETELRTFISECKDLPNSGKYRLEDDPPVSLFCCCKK
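Test system: HEK293 cells stably carrying human TRPML3-YFP; Doses: single dose, 3 µM final nominal compound, 0.3% DMSO final; Schedule: dye loading 1 h 37 °C then 30 min ambient, 125 s read; Technique: Fluo-8 calcium fluorescence; Benchmarks: high control carbachol 87 µM, low control DMSO.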
GPR7 antagonist = blocks human GPR7 receptor signaling; P48145; GPR7-expressing cells, fluorescence antagonist assay; inhibition, % at 4.4 µM; 1.1% of 290,000 active; AID 1861; in the data active = inhibition above about 16%, passing the limit was not always enough;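 note: cells stimulated with the agonist NPW; 0% = agonist with vehicle and 100% = vehicle without agonist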
LANA-H2A inh = blocks KSHV LANA binding to histone H2A/H2B | cell-free LANA-H2A/H2B peptide, fluorescence polarization | inhibition, % (concentration not given with the values) | 0.6% of 320,000 active; in the data active = inhibition mostly above about 10%, no sharp cut-off; inactive = mostly below about 6.7%
TRPN1 ag 2 = counter-screen for TRPML3 agonists: agonists of zebrafish TRPN1 channel. 10% of 310 active. HEK293 zebrafish TRPN1-YFP, Fluo-8 calcium fluorescence; scaled: carbachol wells 100%, DMSO wells 0%. activation, % at 3 µM. shares compounds with TRPML3 agonist;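 active = mean activation over replicates above a set limit taken from the earlier TRPN1 channel primary screen, cut at about 19% in these data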;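 note: 100% = carbachol and 0% = 0.3% DMSO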
TRPML3 ag conf = human TRPML3 agonism, confirmation; activation, % at 3 µM; 80% of 310 active; shares compounds with TRPML3 agonist; AID 1526; HEK293 TRPML3-YFP, Fluo-8 calcium fluorescence; 100% set by carbachol, 0% by DMSO;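 active = activation above a set limit derived from the earlier primary screen, cut at about 12% in these data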
GPR7 antag cf = confirmation of human GPR7 antagonists; inhibition, % at 4.4 µM; AID 1952; shares compounds with GPR7 antagonist; GPR7-expressing cells, calcium fluorescence antagonist mode; 52% of 2,400 active; in the data active = inhibition above about 24%;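 note: stimulated with the GPR7 agonist NPW; 0% = agonist plus vehicle and 100% = vehicle alone without agonist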
MCHR1 antag = antagonizes human MCHR1, a GPR7 antagonist counter-screen. shares compounds with GPR7 antagonist. MCHR1-expressing cells, fluorescence antagonist assay. 62% of 2,400 active. inhibition, % at 4.4 µM. AID 2148; in the data active = inhibition above about 22%;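 note: 0% = vehicle with agonist and 100% = vehicle without agonist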
TAAR1 ag confirm = confirmation of human TAAR1 agonists. AID 651783. CHO RD-HGA16 TAAR1, Fluo-8 calcium fluorescence; scaled: DMSO 0%, maximal phenethylamine 100%. shares compounds with TAAR1 agonist. activation, % at 3 µM. 82% of 2,400 active;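 active = activation above a cutoff set at the run's mean compound activation plus 3 SD, cut at about 39% in these data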
Ga16 ag counter = nonselective agonism, TAAR1 counter-screen; shares compounds with TAAR1 agonist; CHO-Ga16 parental, Fluo-8 calcium fluorescence; normalized to maximal ATP response, DMSO zero; activation, % at 3 µM; 50% of 2,400 active;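 active = activation above the run cutoff, the mean activation over all tested wells plus 3 SD, cut at about 12% in these data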;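 note: 0% = DMSO wells and 100% = maximal ATP response on the peak over basal ratio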
TAAR1 desens = counter-screen for human TAAR1 agonists: agonists that desensitize TAAR1; shares compounds with TAAR1 agonist; CHO RD-HGA16 hTAAR1, Fluo-8 calcium, beta-PEA response inhibition; inhibition, % at 3 µM; 46% of 2,400 active;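 active = inhibition above the run cutoff, the mean inhibition of all test compounds plus 3 SD, cut at about 49% in these data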;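 note: beta-PEA stimulus applied at its EC80; loss of beta-PEA calcium signal after compound pretreatment read as receptor desensitization; 0% = DMSO with beta-PEA at EC80 and 100% = DMSO alone without agonist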
Ga16 nonsel ant = nonselective Ga16 antagonism, counter-screen; 39% of 2,400 active; AID 651952; inhibition, % at 3 µM; shares compounds with TAAR1 agonist; CHO-Ga16 ATP-induced calcium, Fluo-8 fluorescence;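 active = inhibition above the plate's mean compound inhibition plus 3 SD, computed per plate, cut at about 22% in these data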;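 note: 0% = EC80 ATP with DMSO and 100% = DMSO wells without ATP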
Numbers without * were called inactive; x = no result given. In the library only some 3.4% were active in any assay of this set; here they are far more common.

SMILES | TRPN1 ag | TAAR1 antag | TAAR1 agonist | TRPML3 agonist | GPR7 antagonist | LANA-H2A inh | GPR7 antag cf | MCHR1 antag | others
CCCCC(=O)NCCc1ccc(OC)cc1 | -1 | 0 | 2 | 1 | 3 | 0 | x | x
COc1cc(C(=O)NC(=S)NNC(=O)[C@H]2C[C@@H]2c2ccccc2)cc(OC)c1OC | 11 | -7 | 74* | 14* | -12 | 0 | x | x | TRPN1 ag 2=25*;TRPML3 ag conf=33*;TAAR1 ag confirm=37;Ga16 ag counter=43*;TAAR1 desens=24;Ga16 nonsel ant=14
CCN(C(=O)COC(=O)/C(C#N)=C/c1ccc(OC)cc1)C1CCS(=O)(=O)C1 (stereo not given) | x | -21 | 0 | x | x | -6 | x | x
Cc1ccc(S(=O)(=O)N/N=C/c2ccc(OC3CSC3)cc2)cc1 | 20* | 93* | 91* | 13* | 34* | 0 | 89* | 84* | TAAR1 ag confirm=98*;Ga16 ag counter=56*;TAAR1 desens=97*;Ga16 nonsel ant=71*
O=S1(=O)CCSC[C@@H](CN2CCN(c3ccccc3)CC2)N1 | x | -1 | 0 | x | x | x | x | x
CC(=O)Nc1ccc(NC(=O)c2csc([C@@H]3C[C@H](O)[C@@H](CO)O3)n2)cc1 | x | 7 | 1 | x | x | x | x | x
O=C(NC(=S)NNC(=O)c1cccs1)c1ccc(Br)o1 | 2 | 42 | 116* | 12* | 1 | 5 | x | x | TRPN1 ag 2=18;TRPML3 ag conf=22*;TAAR1 ag confirm=65*;Ga16 ag counter=46*;TAAR1 desens=32;Ga16 nonsel ant=27*
COc1ccc(C(=O)N(NC(=O)Oc2ccccc2)C(C)(C)C)cc1 | 0 | -8 | 0 | 13* | 11 | x | x | x | TRPN1 ag 2=0;TRPML3 ag conf=0
O=C(NC1CCCc2ccccc21)c1cccc(S(=O)(=O)N2CCN(c3ccccc3)CC2)c1 (stereo not given) | 6 | -5 | 47* | 4 | 45* | -4 | 62* | 43* | TAAR1 ag confirm=30;Ga16 ag counter=11;TAAR1 desens=26;Ga16 nonsel ant=21*
CC1CCCC(C)N1C(=O)COC(=O)CSc1ccc([N+](=O)[O-])cc1 (stereo not given) | x | -8 | 1 | x | x | x | x | x
COc1ccccc1N(Cc1ccccc1)S(=O)(=O)c1cccc(C(=O)Nc2ccc(C(C)=O)cc2)c1 | 2 | 10 | 1 | 0 | 3 | -3 | x | x
CCC(C)(C(=O)NC1CCCC1)N(Cc1ccco1)C(=O)Cc1cccs1 (stereo not given) | -1 | 6 | 8 | 0 | 38* | -1 | 33* | 23*
C#CCOc1nc(C)cc(C)c1S(=O)(=O)c1ccccc1C | -3 | 5 | 2 | 41* | 3 | 6 | x | x | TRPN1 ag 2=-3;TRPML3 ag conf=61*
C/C(=N/NC(=O)c1nnn(-c2nonc2N)c1CSc1ccc(C)cc1)c1ccncc1 | x | 4 | 2 | x | x | x | x | x
COc1ccc(C)cc1NC(=O)C1CCCN(S(=O)(=O)c2cccc3cccnc23)C1 (stereo not given) | x | x | x | x | -9 | 6 | x | x
C[n+]1cccc(C(=O)[O-])c1 | x | -20 | 1 | x | x | -1 | x | x
CCOC(=O)CSc1nc2c(sc(=S)n2-c2ccccc2OC)c(=O)n1Cc1ccco1 | 12 | 10 | 6 | 40* | 20 | 1 | x | x | TRPN1 ag 2=16;TRPML3 ag conf=59*
Cc1ccc(C(=O)CSC2=C(C#N)C(c3ccco3)CC(=O)N2)c(C)c1 (stereo not given) | 18 | 30 | 74* | 16* | 41* | 6 | 71* | 64* | TRPN1 ag 2=9;TRPML3 ag conf=3;TAAR1 ag confirm=48*;Ga16 ag counter=25*;TAAR1 desens=40;Ga16 nonsel ant=24*
CCCCc1c(-c2ccccc2OC)ncn1Cc1ccc(OC)cc1 | x | 20 | 1 | x | x | x | x | x
O=C(N/N=C/c1ccc(O)cc1)c1ccc(COc2cc(Cl)ccc2Cl)o1 | 24* | 76* | 93* | 10 | 53* | -2 | 68* | 78* | TAAR1 ag confirm=98*;Ga16 ag counter=69*;TAAR1 desens=87*;Ga16 nonsel ant=59*
O=C(CCn1ccc2ccccc21)Nc1ccc(N2CCOCC2)cc1 | 0 | 10 | 1 | 1 | 30* | 3 | -1 | 5
COc1cccc(C2NC(=S)N(Cc3ccc(Br)cc3)C(C)=C2C(C)=O)c1 (stereo not given) | x | 19 | 1 | x | x | x | x | x
O=C(NCC1CCCO1)C1CCCN(S(=O)(=O)c2cc(Cl)ccc2Cl)C1 (stereo not given) | x | -8 | 4 | x | -7 | 3 | x | x
Cc1cc2nc3c(=O)[nH]c(=O)[nH]c3nc2c([N+](=O)[O-])c1N | 15 | 8 | 13 | 12* | 25* | x | 13 | 4 | TRPN1 ag 2=7;TRPML3 ag conf=5
CSc1ccc(Cn2nnc(C(=O)NCc3ccccc3)c2N)cc1 | 19 | 75* | 98* | 11 | 37* | -9 | 57* | 52* | TAAR1 ag confirm=105*;Ga16 ag counter=48*;TAAR1 desens=60*;Ga16 nonsel ant=41*
SMILES | TRPN1 ag | TAAR1 antag | TAAR1 agonist | TRPML3 agonist | GPR7 antagonist | LANA-H2A inh | GPR7 antag cf | MCHR1 antag | others
CC(=O)N1CCN(S(=O)(=O)c2cccc(C(=O)NNC(=O)COc3ccc(Cl)cc3C)c2)CC1 | x | x | x | x | x | 2 | x | x
O=C(O)c1csc(N/N=C/c2ccc(Br)cc2)n1 | 0 | -4 | 6 | 32* | -6 | x | x | x | TRPN1 ag 2=0;TRPML3 ag conf=42*
Cc1nc(N2CCN(c3ccccn3)CC2)c2c(C)c(C(=O)Nc3ccccc3F)sc2n1 | -1 | -1 | 4 | 0 | -11 | 4 | x | x
COC(=O)[C@]12C[C@H](CC(=O)N3CCSCC3)C(=O)N(Cc3ccccc3)C1=C[C@H](C(C)C)O[C@@H]2C1CC1 | x | -36 | 4 | x | x | x | x | x
c1ccc(Cc2nnc3n2CCCCC3)cc1 | 0 | 6 | 8 | 1 | -1 | -9 | x | x
COC(=O)C(NC(=O)c1ccccc1C)(Nc1ncc(S(=O)(=O)c2ccc([N+](=O)[O-])cc2)s1)C(F)(F)F (stereo not given) | 5 | 30 | 70* | 6 | 35* | 2 | 41* | 37* | TAAR1 ag confirm=55*;Ga16 ag counter=26*;TAAR1 desens=52*;Ga16 nonsel ant=23*
